Measured values: ChEMBL document CHEMBL3751835, “Discovery of the imidazole-derived GPR40 agonist AM-3189” (Bioorg Med Chem Lett, 2016)
Active and inactive are the calls of the source. The rule behind the calls is not given here.

Assays:
[1] = Half life in rat at 0.5 mg/kg, iv; format: ADME, organism-based; settings: in vivo
Method in brief: (§1)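 Oral doses given as a suspension in aqueous 1% Tween 80 in 1% methylcellulose; IV doses formulated in 10% N,N-dimethylacetamide, 10% ethanol, 30% propylene glycol, 50% sterile water. Animals per species: mouse n = 2 (plasma from two mice at each time point), rat n = 2, dog n = 3, cynomolgus monkey n = 3.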

[2] = target: T1, Peroxisome proliferator-activated receptor delta (Homo sapiens) (UniProt Q03181); assay: Activity at PPARdelta (unknown origin) by cell based assay
T1 sequence (whole entry): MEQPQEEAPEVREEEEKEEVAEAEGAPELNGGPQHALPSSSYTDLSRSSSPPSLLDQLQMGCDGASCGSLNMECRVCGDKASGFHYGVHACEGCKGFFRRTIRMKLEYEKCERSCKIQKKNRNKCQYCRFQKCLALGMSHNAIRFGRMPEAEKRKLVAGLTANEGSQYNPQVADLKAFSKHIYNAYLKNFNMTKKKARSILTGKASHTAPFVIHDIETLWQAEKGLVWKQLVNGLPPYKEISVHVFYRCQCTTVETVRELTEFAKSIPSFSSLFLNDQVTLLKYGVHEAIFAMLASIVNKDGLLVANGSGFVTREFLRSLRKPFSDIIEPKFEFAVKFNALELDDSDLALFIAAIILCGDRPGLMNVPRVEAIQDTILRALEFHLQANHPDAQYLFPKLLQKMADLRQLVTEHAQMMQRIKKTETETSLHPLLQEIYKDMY

Pancreatic islet [3] = assay: Induction of glucose-stimulated insulin release in human GPR40 knock-in mouse pancreatic islets by insulin ELISA in presence of 0.1% human serum albumin and glucose; format: functional
Method in brief: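 Islets were isolated from knock-in mice in which the mouse GPR40 gene is replaced by human GPR40. Glucose-stimulated insulin secretion was measured in buffer containing 16.7 mM glucose and 0.1% human serum albumin.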

[4] = Ratio of drug level in brain to plasma in rat at 5 mg/kg, po after 3 hrs; format: ADME, organism-based
[5] = Clearance in mouse at 1 mg/kg, iv; format: ADME, organism-based; settings: in vivo; method in brief: as §1
MDR1 [6] = assay: Permeability across basolateral to apical side in MDCK cells expressing MDR1; format: ADME, cell-based, Canis lupus familiaris; settings: dog, read-out: permeability
[7] = Oral bioavailability in mouse at 5 mg/kg; format: ADME, organism-based; settings: in vivo; method in brief: as §1
[8] = Half life in mouse at 1 mg/kg, iv; format: ADME, organism-based; settings: in vivo; method in brief: as §1
[9] = Cmax in dog at 2 mg/kg, po; format: ADME, organism-based, Canis lupus familiaris; design: dose 2 mg/kg, route oral; settings: in vivo; method in brief: as §1
[10] = Half life in dog at 0.5 mg/kg, iv; format: ADME, organism-based, Canis lupus familiaris; settings: in vivo; method in brief: as §1
[11] = target: T2, Peroxisome proliferator-activated receptor alpha (Homo sapiens) (UniProt Q07869); assay: Activity at PPARalpha (unknown origin) by cell based assay
T2 sequence (whole entry): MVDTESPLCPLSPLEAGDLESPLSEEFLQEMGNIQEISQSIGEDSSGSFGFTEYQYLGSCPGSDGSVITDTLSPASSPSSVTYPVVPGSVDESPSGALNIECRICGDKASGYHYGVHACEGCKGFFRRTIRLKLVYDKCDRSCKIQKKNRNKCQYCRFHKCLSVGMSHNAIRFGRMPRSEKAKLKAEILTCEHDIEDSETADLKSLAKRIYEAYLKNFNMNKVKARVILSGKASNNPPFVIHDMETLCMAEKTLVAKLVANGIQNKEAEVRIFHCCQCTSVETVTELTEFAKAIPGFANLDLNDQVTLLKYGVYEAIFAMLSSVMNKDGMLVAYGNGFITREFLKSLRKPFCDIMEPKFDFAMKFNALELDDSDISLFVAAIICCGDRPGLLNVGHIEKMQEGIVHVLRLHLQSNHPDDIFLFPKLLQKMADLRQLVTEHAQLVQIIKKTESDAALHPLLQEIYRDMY

MDR1 [12] = assay: Efflux ratio of permeability from basolateral to apical over apical basolateral side in MDCK cells expressing MDR1; format: ADME, cell-based, Canis lupus familiaris; settings: dog
[13] = Volume of distribution at steady state in cynomolgus monkey at 0.5 mg/kg, iv; format: ADME, organism-based, Macaca fascicularis; settings: in vivo, read-out: Vdss; method in brief: as §1
[14] = Clearance in cynomolgus monkey at 0.5 mg/kg, iv; format: ADME, organism-based, Macaca fascicularis; settings: in vivo; method in brief: as §1
Canis lupus familiaris = species: Canis lupus familiaris; assay: Agonist activity at dog GPR40 in presence of 0.01% human serum albumin relative to AMG 837
MDR1 [15] = assay: Permeability across apical to basolateral side in MDCK cells expressing MDR1; format: ADME, cell-based, Canis lupus familiaris; settings: dog, read-out: permeability
[16] = target: Free fatty acid receptor 1 (Homo sapiens, UniProt O14842); assay: Partial agonist activity at human GPR40 expressed in CHO cells measured over 20 secs interval by luminometric analysis in presence of 100% human serum; format: cell-based
Sequence of Free fatty acid receptor 1 (Homo sapiens, UniProt O14842) (O14842 whole entry): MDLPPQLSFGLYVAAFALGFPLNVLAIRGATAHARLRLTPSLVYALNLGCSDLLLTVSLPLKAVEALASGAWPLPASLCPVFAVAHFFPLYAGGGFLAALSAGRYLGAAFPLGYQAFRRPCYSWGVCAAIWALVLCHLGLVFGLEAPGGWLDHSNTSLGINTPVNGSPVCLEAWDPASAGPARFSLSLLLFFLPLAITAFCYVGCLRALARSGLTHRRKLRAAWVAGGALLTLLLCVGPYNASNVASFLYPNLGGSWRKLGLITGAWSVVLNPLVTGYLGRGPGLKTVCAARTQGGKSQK
Method in brief: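 Aequorin chemiluminescence read-out of calcium flux in a CHO line stably transfected with human GPR40, giving EC50. Run in buffer containing 0.01% human serum albumin, or in 100% human serum to test activity with plasma proteins present.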

Mus musculus [17] = assay: Reduction of blood glucose AUC in human islet transplanted nude chimeric mouse at 1 and 10 mg/kg, po administered 1 hr prior to glucose challenge by OGTT; format: functional, organism-based
Method in brief: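 Nude mice had their endogenous pancreatic β-cells ablated with streptozotocin and were rescued to euglycemia by human islets transplanted under the kidney capsule. Compound was dosed before a glucose challenge, and the glucose AUC was determined.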

[18] = target: Free fatty acid receptor 1 (Rattus norvegicus, UniProt Q8K3T4); assay: Agonist activity at rat GPR40 in presence of 0.01% human serum albumin
Sequence of Free fatty acid receptor 1 (Rattus norvegicus, UniProt Q8K3T4) (Q8K3T4 whole entry): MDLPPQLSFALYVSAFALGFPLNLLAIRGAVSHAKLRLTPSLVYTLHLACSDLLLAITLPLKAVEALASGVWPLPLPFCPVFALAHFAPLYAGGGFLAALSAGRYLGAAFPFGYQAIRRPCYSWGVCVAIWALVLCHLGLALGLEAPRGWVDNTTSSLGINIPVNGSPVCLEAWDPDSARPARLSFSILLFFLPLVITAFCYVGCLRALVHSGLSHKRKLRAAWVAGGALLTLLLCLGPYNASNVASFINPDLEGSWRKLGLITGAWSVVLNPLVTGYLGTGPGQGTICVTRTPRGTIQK

[19] = Cmax in rat at 2 mg/kg, po; format: ADME, organism-based; design: dose 2 mg/kg, route oral; settings: in vivo; method in brief: as §1
[20] = Oral bioavailability in dog at 2 mg/kg; format: ADME, organism-based, Canis lupus familiaris; settings: in vivo; method in brief: as §1
[21] = target: Free fatty acid receptor 1 (Macaca fascicularis, UniProt Q76JV1); assay: Agonist activity at cynomolgus monkey GPR40 in presence of 0.01% human serum albumin relative to AMG 837
Sequence of Free fatty acid receptor 1 (Macaca fascicularis, UniProt Q76JV1) (Q76JV1 whole entry): as the sequence (O14842 whole entry) above, with G10A, T31R, L36R, A83G, F88A, G143V, R211H, Y250N, G296S, K297T counted along it

[22] = target: Free fatty acid receptor 1 (Rattus norvegicus) (UniProt Q8K3T4); assay: Agonist activity at rat GPR40 in presence of 0.01% human serum albumin relative to AMG 837
Sequence of Free fatty acid receptor 1 (Rattus norvegicus) (Q8K3T4 whole entry): as the sequence (Q8K3T4 whole entry) above

[23] = Oral bioavailability in cynomolgus monkey at 5 mg/kg; format: ADME, organism-based, Macaca fascicularis; settings: in vivo; method in brief: as §1
Pancreatic islet [24] = assay: Induction of insulin release in human pancreatic islets; format: functional
[25] = target: Free fatty acid receptor 1 (Mus musculus) (UniProt Q76JU9); assay: Agonist activity at mouse GPR40 in presence of 0.01% human serum albumin
Sequence of Free fatty acid receptor 1 (Mus musculus) (Q76JU9 whole entry): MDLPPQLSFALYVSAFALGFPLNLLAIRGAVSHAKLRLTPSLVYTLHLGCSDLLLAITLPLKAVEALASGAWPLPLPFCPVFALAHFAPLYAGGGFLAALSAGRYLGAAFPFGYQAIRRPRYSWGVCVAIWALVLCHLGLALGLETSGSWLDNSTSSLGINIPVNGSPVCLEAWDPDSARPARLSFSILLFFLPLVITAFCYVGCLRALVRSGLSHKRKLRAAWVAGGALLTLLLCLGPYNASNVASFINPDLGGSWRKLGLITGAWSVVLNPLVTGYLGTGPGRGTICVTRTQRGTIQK

[26] = Cmax in cynomolgus monkey at 5 mg/kg, po; format: ADME, organism-based, Macaca fascicularis; design: dose 5 mg/kg, route oral; settings: in vivo; method in brief: as §1
[27] = Half life in cynomolgus monkey at 0.5 mg/kg, iv; format: ADME, organism-based, Macaca fascicularis; settings: in vivo; method in brief: as §1
[28] = Oral bioavailability in rat at 2 mg/kg; format: ADME, organism-based; settings: in vivo; method in brief: as §1
Mus musculus [29] = assay: Reduction of blood glucose AUC in human GPR40 knock-in chimeric mouse at 30 mg/kg, po administered 1 hr prior to glucose challenge by OGTT; format: functional, organism-based
Method in brief: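 Female human GPR40 knock-in mice, 28 weeks old, fasted 6 h, then dosed by oral gavage with compound formulated in 1% methylcellulose, 1% Tween-80. Glucose 2 g/kg was given by oral gavage 1 h after the drug. Blood glucose was read from tail-vein samples at several time points with a glucometer.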

[30] = Volume of distribution at steady state in dog at 0.5 mg/kg, iv; format: ADME, organism-based, Canis lupus familiaris; settings: in vivo, read-out: Vdss; method in brief: as §1
[31] = system: GPR40 (hamster, Mesocricetus auratus); assay: Agonist activity at hamster GPR40 in presence of 0.01% human serum albumin

- half-life [1]: 1.6 h
- Activity [2]: inactive
- Kp at 3 h [4]: 0.04
- clearance [5]: 2.83 mL/min/kg
- Papp B→A (MDR1 [6]): 31 ×10⁻⁶ cm/s
- bioavailability [7]: 100%
- half-life [8]: 1.5 h
- Cmax [9]: 4400 nM
- half-life [10]: 5.1 h
- Activity [11]: inactive
- efflux ratio (MDR1 [12]): 22
- Vd [13]: 1.6 L/kg
- clearance [14]: 4.5 mL/min/kg
- Emax (Canis lupus familiaris): 37%
- Papp A→B (MDR1 [15]): 1.4 ×10⁻⁶ cm/s
- EC50 [16]: 10000 nM
- EC50 [18]: 640 nM
- Cmax [19]: 770 nM
- bioavailability [20]: 66%
- EC50 [21]: 29 nM
- Emax [22]: 41%
- bioavailability [23]: 34%
- Activity [25]: inactive
- Cmax [26]: 1190 nM
- half-life [27]: 7.6 h
- bioavailability [28]: 43%
- Vd [30]: 0.58 L/kg
- Activity [31]: inactive
SMILES: Cc1cc(Cl)ccc1-c1cccc(COc2ccc([C@H](CC(=O)O)c3nccn3C)cc2)c1
- Activity (Pancreatic islet [3]): Active
- Activity (Mus musculus [17]): Active
- Activity (Pancreatic islet [24]): Active
- Activity (Mus musculus [29]): Active
